Screening data (PubChem BioAssay)
The entries come from a sample that favours hits as a whole.
XiGFP reactiv: activators of inactive X chromosome reactivation, primary screen, imaging, XiGFP fibroblasts, GFP high-content imaging, set 2 | XiGFP mouse fibroblasts, % GFP-positive cells imaging, 3 d; cells co-treated with 5-aza-dC sensitizer; scaled so ellipticine positive control = 100% | activation, % at 7.58 µM | hit rate 0.055% among 360,000 | AID 743238, 2013;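 active = mean normalized replicate activation at least 10% and every replicate at or above 10%; inconclusive = only one of the two criteria met; inactive = mean below 10% and not all replicates reach 10%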;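 note: 0% = median of on-plate neutral control wells and 100% = ellipticine 6 µM median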
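Assay system: SV40-immortalized XiGFP fibroblast cells, line 68-5-11; buffer or medium: DMEM plus 5-aza-dC sensitizer; compound: one concentration, pinned; timing: compounds 3 days, fix/stain 15 min at room temperature; benchmarks: positive control ellipticine, 6 µM final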
ABCB6 inh MLPCN: ABCB6 transporter inhibitors, primary screen, K562-ABCB6 cells, flow cytometry, MLPCN library; ATP-binding cassette sub-family B member 6 (Homo sapiens), Q9NP58; K562-ABCB6 porphyrin accumulation, 1 h; stronger effect = lower value; fluorescence ratio to DMSO, % at 10 µM; hit rate 0.19% among 360,000; AID 602162, 2011;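 active = fluorescence ratio to DMSO below 75%, the collection mean minus 3 SD; inconclusive = too few cells collected in the well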;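 note: signal is porphyrin accumulated inside mitochondria; 100% equals median channel fluorescence of DMSO control wells; lower ratio means ABCB6 inhibition with less porphyrin fluorescence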
Target sequence (Q9NP58 whole entry, looked up): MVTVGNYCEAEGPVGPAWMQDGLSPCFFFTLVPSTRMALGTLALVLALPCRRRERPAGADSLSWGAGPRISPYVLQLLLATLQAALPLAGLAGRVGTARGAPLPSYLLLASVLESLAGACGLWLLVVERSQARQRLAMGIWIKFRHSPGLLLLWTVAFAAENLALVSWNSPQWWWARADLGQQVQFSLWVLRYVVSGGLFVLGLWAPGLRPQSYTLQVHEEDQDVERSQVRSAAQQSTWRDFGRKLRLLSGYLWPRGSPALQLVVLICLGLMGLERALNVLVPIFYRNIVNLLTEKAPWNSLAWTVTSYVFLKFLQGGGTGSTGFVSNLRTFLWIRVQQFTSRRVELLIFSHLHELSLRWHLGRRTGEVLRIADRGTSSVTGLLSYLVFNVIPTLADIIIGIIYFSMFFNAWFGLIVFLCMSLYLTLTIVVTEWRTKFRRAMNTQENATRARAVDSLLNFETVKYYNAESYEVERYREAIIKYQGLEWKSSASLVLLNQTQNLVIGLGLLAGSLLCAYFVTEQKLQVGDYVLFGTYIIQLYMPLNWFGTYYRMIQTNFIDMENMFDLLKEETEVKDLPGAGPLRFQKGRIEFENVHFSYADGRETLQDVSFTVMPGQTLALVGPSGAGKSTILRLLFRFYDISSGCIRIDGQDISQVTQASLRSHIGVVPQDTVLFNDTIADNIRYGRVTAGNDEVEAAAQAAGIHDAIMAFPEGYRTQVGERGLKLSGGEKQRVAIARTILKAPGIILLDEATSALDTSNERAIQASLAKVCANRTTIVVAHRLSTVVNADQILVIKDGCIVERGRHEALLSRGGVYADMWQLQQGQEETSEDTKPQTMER
Myeloid diff 2: induction of myeloid progenitor differentiation, primary screen, cell-based, flow cytometry, MLPCN library; ER-HoxA9 myeloid progenitors, lysozyme-GFP differentiation; calls only at 10 µM; hit rate 1% among 360,000; AID 624256, 2012;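 active = normalized GFP-positive differentiation at or above the plate's own cutoff, the solvent-only control mean plus 3 SD; inconclusive = no clear call, values can overlap the other calls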;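 note: cells exposed to compound for four days before flow analysis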
* marks the source's active call; other numbers are inactive results; i = inactive; ? = inconclusive; / = no result shown; + = active, no number.

SMILES	XiGFP reactiv	ABCB6 inh MLPCN	Myeloid diff 2
COc1ccc(C(=O)Nc2cccc(-c3ccc4nncn4n3)c2)cc1	0	95	i
O=C(CCc1nnc2ccc(NCc3ccco3)nn12)N1CCCCC1	0	98	+
O=C(O)C1CCCN1S(=O)(=O)c1ccccc1 (stereo not given)	/	100	+
CCN1CCN(c2ccc(S(=O)(=O)N3CCCCC3)cc2NC(=O)/C=C/c2cccc(OC)c2OC)CC1	0	96	+
CCCCOC(=O)c1ccc(-c2ccc(/C=N/NC(=S)NCC)o2)cc1	/	96	+
O=C(COc1ccc2ccc(=O)oc2c1)NC1CCN(Cc2ccccc2)CC1	0	104	i
CCC(C)(C(=O)NC1CCCC1)N(Cc1ccco1)C(=O)c1ccc2c(c1)OCO2 (stereo not given)	/	100	+
COCCN(C(=O)COC(=O)CCc1nc2ccccc2s1)c1c(N)n(Cc2ccccc2)c(=O)[nH]c1=O	0	94	i
CC1=NN(c2nc(N)nc(/C(C#N)=C/c3ccc([N+](=O)[O-])o3)n2)C(C)(C)C1	73*	i	?
C[C@@H]1CN([C@H](C)CO)C(=O)c2cccc(NC(=O)Nc3ccc4c(c3)OCO4)c2O[C@@H]1CN(C)C(=O)Nc1ccc2c(c1)OCO2	0	/	/
CN(Cc1ccccc1)C(=O)CCN1C(=O)c2cccc([N+](=O)[O-])c2C1=O	1	98	i
CCOc1ccc(C(=O)NCC(=O)OCc2c(F)cccc2Cl)cc1	/	102	i
COCCNC(=O)C[C@H]1C[C@H]2c3cc(NC(=O)Nc4ccccc4)ccc3O[C@H]2[C@@H](CO)O1	0	/	/
O=C(Cc1ccccn1)N[C@H]1C=C[C@@H](CC(=O)N2CCCCC2)O[C@@H]1CO	0	/	/
O=C(CCn1c(=O)oc2cc(Cl)ccc21)Nc1ccc(N2CCOCC2)cc1	0	100	+
COC(=O)CSc1cc([N+](=O)[O-])ccc1NC(=O)OC	0	162	+
Cc1sc2nc(CSc3nnnn3-c3ccc(Cl)cc3)[nH]c(=O)c2c1C	0	128	+
CN(C)c1ccc(N=C/C=C2\N(C)c3ccccc3C2(C)C)cc1	/	229	+
CC(C)C#Cc1ccc2c(c1)O[C@H](CN(C)C)[C@H](C)CN([C@H](C)CO)S2(=O)=O	-1	/	/
C[C@H]1CN([C@@H](C)CO)C(=O)c2cccc(NC(=O)Nc3ccc(C(F)(F)F)cc3)c2O[C@H]1CN(C)C(=O)Nc1ccc2c(c1)OCO2	0	/	/
O=C(/C=C/c1ccc2ccccc2n1)c1cc(Cl)ccc1O	0	206	+
CC1(C)CC(=O)C=C(Nc2ccccc2N)C1	0	122	i
C[C@@H]1CN([C@H](C)CO)C(=O)c2cccc(NS(=O)(=O)c3cccs3)c2O[C@H]1CN(C)C	0	/	/
CN1C(=O)c2cc(NC(=O)c3cnccn3)ccc2OC[C@@H]2O[C@@H](CC(=O)O)CC[C@@H]21	0	/	/
CCOC(=O)c1cnc2c(C(=O)OC)cccc2c1NCc1ccco1	/	104	i
SMILES	XiGFP reactiv	ABCB6 inh MLPCN	Myeloid diff 2
COc1ccc(NC(=O)Nn2cnnc2)cc1OC	0	91	i
O=C(NCC(c1ccco1)N1CCCC1)c1ccc(Cl)c(S(=O)(=O)N2CCc3ccccc32)c1 (stereo not given)	0	87	+
C[C@H](CO)N1C[C@H](C)[C@H](CN(C)Cc2cccc(C(F)(F)F)c2)Oc2ncc(-c3cc4ccccc4o3)cc2C1=O	0	/	/
Cc1ccc(S(=O)(=O)Nc2cccc3c2O[C@@H](CN(C)C(=O)NC(C)C)[C@@H](C)CN([C@H](C)CO)C3=O)cc1	0	/	/
CN1C(C(=O)Nc2ccccn2)=C(O)c2sccc2S1(=O)=O	0	100	+
CO[C@H]1CN(C)C(=O)c2cc(NC(=O)Nc3ccc(Cl)cc3)ccc2OC[C@H](C)N(C)C[C@@H]1C	0	/	/
CCCNC(=O)c1ccc(N2CCC3(CC2)CC(c2ccccc2)=NO3)c(NC(=O)c2ccc(Br)cc2)c1	0	92	i
CC(C)NC(=O)N(C)C[C@H]1Oc2ccc(NC(=O)Nc3ccc(F)cc3)cc2C(=O)N([C@@H](C)CO)C[C@@H]1C	-1	/	/
COc1cccc(-c2nn(C)c3sc(C(=O)N4CCN(c5ccccn5)CC4)cc23)c1	/	80	+
C[C@H](NC(=O)C[C@H]1C[C@@H]2c3cc(NC(=O)CN(C)C)ccc3O[C@@H]2[C@H](CO)O1)c1ccccc1	0	/	/
COc1ccc(NC(=O)c2c(-c3ccccc3)noc2C)c(OC)c1	/	103	i
C[C@@H]1CN([C@@H](C)CO)C(=O)c2cccc(N(C)C)c2O[C@H]1CN(C)Cc1ccncc1	0	/	/
OCCn1c(-c2ccc(F)cc2)csc1=Nc1ccccc1	0	94	i
CCOc1ccc(S(=O)(=O)N2CCC(C(=O)Nc3ccc(C)c(S(=O)(=O)N4CCOCC4)c3)CC2)cc1	0	99	+
O=C(C1CCCC1)N1CC[C@H]2[C@H](CO)Nc3ccc(Br)cc3[C@H]21	0	/	/
CN(C(=O)Cc1c(C(=O)O)n(C)c2ccccc12)c1ccc(Cl)cc1	0	99	i
NNC(=O)c1cccc(COc2ccccc2Br)c1	/	88	+
Cc1c(N=Cc2ccco2)c(=O)n(-c2ccccc2)n1C	/	103	i
CC[C@@H]1C/C=C\C[C@H](c2ccc(F)cc2)NC(=O)CCC(=O)N1	0	/	/
O=C1NC(c2ccccc2)=C(c2nc3ccccc3s2)C(c2ccc(O)cc2)N1 (stereo not given)	/	117	+
C[C@@H]1CN([C@@H](C)CO)C(=O)Cc2cc(NC(=O)CCN3CCOCC3)ccc2O[C@H]1CN(C)Cc1ccc(Oc2ccccc2)cc1	0	/	/
COc1ccccc1-c1ccc2c(c1)[C@@H]1[C@@H](CCN1S(=O)(=O)c1cccc(F)c1)[C@H](CO)N2	0	/	/
COc1ccc(C)c(-n2c(=O)n(Cc3ccccc3)c(=O)c3[nH]cnc32)c1	?	95	i
COC(=O)c1ccn(CC(=O)NC2CCCCC2)n1	0	103	+
CC(C)NC(=O)N[C@@H]1C=C[C@@H](CC(=O)NCc2ccc(Oc3ccccc3)cc2)O[C@@H]1CO	0	/	/
SMILES	XiGFP reactiv	ABCB6 inh MLPCN	Myeloid diff 2
O=S(=O)(c1ccccc1)c1nc(-c2ccccc2)oc1NCc1cccnc1	/	96	i
CC(C)NC(=O)Nc1ccc2c(c1)C(=O)N(C)[C@H]1CC[C@@H](CC(=O)Nc3ccccc3)O[C@@H]1CO2	0	/	/
Cc1ccccc1C(=O)/C(C#N)=N/Nc1c(C)n(C)n(-c2ccccc2)c1=O	0	101	i
C[C@@H]1CN([C@H](C)CO)C(=O)c2cccc(NS(=O)(=O)c3cn(C)cn3)c2O[C@H]1CN(C)Cc1ccc(C(=O)Nc2ccccc2N)cc1	-1	/	/
C[C@@H]1CCCCO[C@H](CN(C)C(=O)Nc2ccc(F)cc2)[C@@H](C)CN([C@H](C)CO)C(=O)c2cc(NC(=O)CCC(F)(F)F)ccc2O1	0	/	/
NNC(=O)Cc1csc(-c2ccccc2)n1	0	97	i
C[C@@H]1CN([C@@H](C)CO)S(=O)(=O)c2ccc(C#CC3CC3)cc2O[C@H]1CN(C)Cc1ccc(F)cc1	18*	/	/
COc1ccc(C(=O)/C=C/c2ccc(N(C)C)cc2)c(OC)c1	0	119	+
